# Assay results as given in ChEMBL document CHEMBL3351938, “C5-Alkyl-2-methylurea-Substituted Pyridines as a New Class of Glucokinase Activators” (ACS Med Chem Lett, 2014).
# Calls of active or inactive are those of the source. No cut-off for these calls is given here.
# Biological target: T1, Hexokinase-4 (Homo sapiens) (UniProt P35557)
# T1 sequence (whole entry): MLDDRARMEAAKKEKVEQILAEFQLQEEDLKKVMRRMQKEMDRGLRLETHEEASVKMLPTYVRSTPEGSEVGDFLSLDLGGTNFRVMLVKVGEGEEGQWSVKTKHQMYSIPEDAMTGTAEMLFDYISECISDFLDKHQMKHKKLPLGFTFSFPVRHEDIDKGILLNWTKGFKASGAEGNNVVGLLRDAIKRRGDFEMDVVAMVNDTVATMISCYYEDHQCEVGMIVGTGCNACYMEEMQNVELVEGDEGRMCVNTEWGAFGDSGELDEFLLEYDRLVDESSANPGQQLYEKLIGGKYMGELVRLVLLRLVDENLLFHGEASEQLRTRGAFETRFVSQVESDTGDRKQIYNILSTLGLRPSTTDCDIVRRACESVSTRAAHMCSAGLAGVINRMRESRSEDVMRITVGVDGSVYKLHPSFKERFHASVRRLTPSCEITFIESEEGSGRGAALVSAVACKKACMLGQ
# Experiment: Activity of activated human recombinant Glucokinase assessed as maximum glucose phosphorylation measured over 5 mins by spectrophotometry relative to unactivated enzyme
# In short: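 Recombinant human GK; V_max is the maximal velocity of glucose phosphorylation by activated GK divided by that of unactivated GK; n = 2.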
row,Ratio,SMILES
1,0.73,CCc1ncccc1Oc1cc(CCCC(C)(C)O)cnc1NC(=O)NC
2,0.79,CCn1nccc1Oc1cc(C[C@H]2CC[C@H](O)CC2)cnc1NC(=O)NC
3,0.71,CCn1nccc1Oc1cc(C[C@H]2CC[C@](C)(O)CC2)cnc1NC(=O)NC
4,0.82,CCc1ncccc1Oc1cc(CC(C)C)cnc1NC(=O)NC
5,0.74,CCc1ncccc1Oc1cc(CCCCOC)cnc1NC(=O)NC
6,0.96,CCn1nccc1Oc1cc(C[C@H]2C[C@H](O)C2)cnc1NC(=O)NC
7,0.78,CCc1ncccc1Oc1cc(CCCOC)cnc1NC(=O)NC
8,0.8,CCn1nccc1Oc1cc(CC2CCOCC2)cnc1NC(=O)NC

# Continued, molecule first:
row,SMILES,Ratio
1,CCn1nccc1Oc1cc(C[C@H]2CCO[C@H](COC)C2)cnc1NC(=O)NC,0.76
2,CCn1nccc1Oc1cc(C(O)C2CCOCC2)cnc1NC(=O)NC (stereo unspecified),0.82
3,CNC(=O)Nc1ncc(CC2CCOCC2)cc1Oc1ccnn1C(C)C,0.6
4,CCn1nccc1Oc1cc(C[C@H]2C[C@@H](O)C2)cnc1NC(=O)NC,0.88
5,CCn1nccc1Oc1cc(C[C@H]2CC[C@@H](O)CC2)cnc1NC(=O)NC,0.66
6,CCc1ncccc1Oc1cc(CCCCO)cnc1NC(=O)NC,0.86
7,CCn1nc(COC)cc1Oc1cc(CC2CCOCC2)cnc1NC(=O)NC,0.71
8,CCOCCc1cnc(NC(=O)NC)c(Oc2cccnc2CC)c1,0.7
9,CCn1nccc1Oc1cc(CN2CCOCC2)cnc1NC(=O)NC,0.78
10,CCn1nccc1Oc1cc(CCCCOC)cnc1NC(=O)NC,0.83
11,CCn1nccc1Oc1cc(C[C@@H]2CCO[C@@H](COC)C2)cnc1NC(=O)NC,0.78
12,CCn1nccc1Oc1cc(C[C@H]2CC[C@@](C)(O)CC2)cnc1NC(=O)NC,0.82
13,CCn1nccc1Oc1cc(CCCC(C)(C)O)cnc1NC(=O)NC,0.75
14,CCc1ncccc1Oc1cc(CC2CCCCC2)cnc1NC(=O)NC,0.73
15,CCn1nccc1Oc1cc(C[C@H]2C[C@@](C)(O)C2)cnc1NC(=O)NC,0.8
16,CCc1ncccc1Oc1cc(CC2CCOCC2)cnc1NC(=O)NC,0.75

# System: Mus musculus
# Experiment: Antidiabetic activity in fasted ob/ob mouse assessed as reduction in blood glucose AUC compound administered orally 30 mins prior glucose challenge by oral glucose tolerance test relative to control
# Format: functional, organism-based
# In short: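 OGTT in fasted ob/ob mice with oral doses of 0.3, 1, 3 and 10 mg/kg; blood glucose AUC compared to vehicle by two-way ANOVA.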
row,SMILES,Activity
1,CCn1nccc1Oc1cc(C[C@H]2C[C@](C)(O)C2)cnc1NC(=O)NC,Dose-dependent effect

# System: Mus musculus
# Experiment: Antidiabetic activity in C57Bl/6 mouse assessed as reduction in blood glucose AUC at 30 mg/kg, po administered 30 mins prior glucose challenge by oral glucose tolerance test
# Format: functional, organism-based
# Set-up: dose 30 mg/kg
# In short: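 Oral dose–response OGTT in C57Bl/6 mice at 3, 10 and 30 mg/kg; blood glucose area-under-curve assessed; significance versus vehicle by two-way ANOVA.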
row,SMILES,Activity
1,CCn1nccc1Oc1cc(CC2CCOCC2)cnc1NC(=O)NC,Active
